Measured values reported in ChEMBL document CHEMBL5036371, “Steroid-Quinoline Hybrids for Disruption and Reversion of Protein Aggregation Processes” (ACS Med Chem Lett, 2022).
Calls of active or inactive are those of the source. No cut-off for these calls is given here.

Columns and labels:
[1] = biological target: Amyloid-beta precursor protein (Homo sapiens) (UniProt P05067); test: Disaggregation of aggregated human amyloid beta (1 to 42) preformed fibrils in human SH-SY5Y cells assessed as decrease the number of foci to basal levels at 50 uM for 12 hrs by confocal microscopy relative to control; format: cell-based
Procedure, shortened: (§1)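 SH-SY5Y cells were loaded for 16 h with preaggregated synthetic Aβ1–42, then given compound at 50 μM for a further 12 h in 0.5% EtOH vehicle. Cells were fixed, stained with Proteostat and imaged by confocal microscopy. Number and average area of aggregate foci per cell were scored over 10–20 fields, n = 2, about 370 cells per condition. Data are mean ± SD, unpaired t test.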

HeLa = test: Cytotoxicity against human HeLa cells assessed as reduction in cell viability at 0.1 to 100 uM incubated for 24 to 48 hrs by Alamar blue colorimetric assay; format: cell-based; details: dose lower 0.1 µM, time lower 24 hrs, dose upper 100 µM, time upper 48 hrs
Procedure, shortened: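 Resazurin (alamarBlue) metabolic viability read-out in HeLa cells exposed for 24 and 48 h to 0.1, 1, 10, 50 and 100 μM compound.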

[2] = biological target: Amyloid-beta precursor protein (Homo sapiens) (UniProt P05067); test: Inhibition of amyloid beta (1 to 42) (unknown origin) aggregation assessed as reduction in fluorescence intensity at 20 uM measured upto 30 h by thioflavin-T fluorescence assay
Procedure, shortened: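 Aβ1–42 peptide (10 μM) fibrillation with 20 μM compound was followed over time by thioflavin-T fluorescence, with quercetin as positive control. Inhibition was judged from reduction of final fluorescence intensity.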

[3] = biological target: Heat shock protein beta-1 (Homo sapiens) (UniProt P04792); test: Disaggregation of protein aggregates in human HeLa cells expressing HSP27:GFP assessed as number of HSP27:GFP foci per cell at 50 uM for 12 hr in presence of nilotinib by green fluorescent protein based confocal microscopy (rvb = 0.71)
Procedure, shortened: (§2)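 Sensor HeLa cells (HSP27:GFP) were kept for 48 h with 5 μM nilotinib, and 50 μM compound was co-added for the final 12 h in 0.5% EtOH vehicle. Green foci per cell (count and mean area) were quantified by fluorescence microscopy. Data are mean ± SD, n = 4–10, about 4700 cells per condition. Comparison was against nilotinib alone by unpaired t test.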

[4] = biological target: Heat shock protein beta-1 (Homo sapiens) (UniProt P04792); test: Disaggregation of protein aggregates in human HeLa cells expressing HSP27:GFP assessed as HSP27:GFP foci area per cell cell at 50 uM for 12 hr in presence of nilotinib by green fluorescent protein based confocal microscopy (rvb = 0.71); procedure, shortened: as §2
[5] = biological target: Amyloid-beta precursor protein (Homo sapiens) (UniProt P05067); test: Disaggregation of aggregated huamn amyloid beta (1 to 42) fibrils in human SH-SY5Y cells assessed as decrease the area of foci to basal levels at 50 uM for 12 hour by confocal microscopy relative to control; format: cell-based; procedure, shortened: as §1
[6] = biological target: Heat shock protein beta-1 (Homo sapiens) (UniProt P04792); test: Aggregation in human HeLa cells expressing HSP27:GFP protein sensor assessed as number of HSP27:GFP foci per cell at 5 uM incubated for 48 hr by green fluorescent protein based confocal microscopy (rvb = 0.71)
Procedure, shortened: (§3)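 HeLa cells stably expressing the HSP27:GFP aggregation sensor were exposed to 5 μM nilotinib for 48 h in 0.5% EtOH vehicle. Sensor relocalization to foci was imaged by fluorescence microscopy, and green foci number and average area per cell were scored. Data are mean ± SD, n = 4–10, about 4700 cells per condition, compared by unpaired Student's t test.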

[7] = biological target: Heat shock protein beta-1 (Homo sapiens) (UniProt P04792); test: Aggregation in human HeLa cells expressing HSP27:GFP protein in sensor assessed as HSP27:GFP foci area per cell at 5 uM incubated for 48 hrs by green fluorescent protein based confocal microscopy (rvb = 0.6); procedure, shortened: as §3

Amyloid-beta precursor protein (Homo sapiens), sequence (P05067 whole entry): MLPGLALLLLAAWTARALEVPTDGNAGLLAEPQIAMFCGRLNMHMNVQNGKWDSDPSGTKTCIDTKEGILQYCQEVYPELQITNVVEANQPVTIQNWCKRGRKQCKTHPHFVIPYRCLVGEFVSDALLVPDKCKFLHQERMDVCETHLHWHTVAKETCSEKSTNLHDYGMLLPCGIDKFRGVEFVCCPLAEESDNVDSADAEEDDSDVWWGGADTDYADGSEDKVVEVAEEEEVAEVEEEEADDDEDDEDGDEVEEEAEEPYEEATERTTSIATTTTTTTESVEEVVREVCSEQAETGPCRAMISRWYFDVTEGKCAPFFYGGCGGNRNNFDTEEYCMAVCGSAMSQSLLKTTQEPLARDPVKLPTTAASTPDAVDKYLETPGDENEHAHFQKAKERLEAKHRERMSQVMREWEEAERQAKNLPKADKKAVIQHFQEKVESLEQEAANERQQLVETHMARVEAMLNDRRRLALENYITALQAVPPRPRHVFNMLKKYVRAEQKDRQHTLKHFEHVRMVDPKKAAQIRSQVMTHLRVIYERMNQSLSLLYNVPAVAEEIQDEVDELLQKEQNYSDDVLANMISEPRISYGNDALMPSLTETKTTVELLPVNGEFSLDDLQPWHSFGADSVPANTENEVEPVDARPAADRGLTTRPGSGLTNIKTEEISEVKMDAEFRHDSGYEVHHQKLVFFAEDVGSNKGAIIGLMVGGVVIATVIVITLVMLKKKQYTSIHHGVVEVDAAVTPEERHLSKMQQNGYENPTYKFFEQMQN
Heat shock protein beta-1 (Homo sapiens), sequence (P04792 whole entry): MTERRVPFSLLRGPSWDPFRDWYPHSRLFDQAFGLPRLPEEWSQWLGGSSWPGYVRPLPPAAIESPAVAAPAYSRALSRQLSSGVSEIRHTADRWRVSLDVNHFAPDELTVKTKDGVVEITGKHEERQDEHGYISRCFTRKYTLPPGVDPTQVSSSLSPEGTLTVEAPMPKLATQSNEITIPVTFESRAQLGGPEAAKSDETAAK

SMILES | Activity [1] | inhibition [2] | Activity [3] [%] | Activity [4] [%] | Activity [5] | Activity [6] | Activity [7] [um2] | Activity (HeLa)
CC(C)CCC[C@@H](C)[C@H]1CC[C@H]2[C@@H]3CC=C4c5c(nc6ccc(Cl)cc6c5-c5ccccc5Cl)CC[C@]4(C)[C@H]3CC[C@]12C | Active | Active | 50 | 50 | inactive |  |  | Non-Toxic
Cc1cn(-c2cc(NC(=O)c3ccc(C)c(Nc4nccc(-c5cccnc5)n4)c3)cc(C(F)(F)F)c2)cn1 |  |  |  |  |  | 3.96 | 7.5 | 
CC(C)CCC[C@@H](C)[C@H]1CC[C@H]2[C@@H]3CC=C4c5c(nc6ccc(Cl)cc6c5-c5ccccc5)CC[C@]4(C)[C@H]3CC[C@]12C | inactive | inactive | 50 | 50 | Active |  |  | Non-Toxic

The next lines start with results.

Activity [1] | inhibition [2] | Activity [3] [%] | Activity [4] [%] | Activity [5] | Activity [6] | Activity [7] [um2] | SMILES | Activity (HeLa)
Active | inactive | 50 | 50 | inactive |  |  | CC(C)CCC[C@@H](C)[C@H]1CC[C@H]2[C@@H]3CC=C4c5c(nc6ccccc6c5-c5ccccc5)CC[C@]4(C)[C@H]3CC[C@]12C | Non-Toxic
Active | Active | 50 | 50 | inactive |  |  | Cc1c2c(nc3ccccc13)CC[C@@]1(C)C2=CC[C@H]2[C@@H]3CC[C@H]([C@H](C)CCCC(C)C)[C@@]3(C)CC[C@@H]21 | Non-Toxic
